We go through 28 molecules from ChEMBL document CHEMBL1134955, “Identification and structure-activity studies of novel ultrashort-acting benzodiazepine receptor agonists” (Bioorg Med Chem Lett, 2002).

In assay [1] the test system is Rattus norvegicus. Briefly: Loss of righting reflex recovery time (total) in rat was determined when treated with a dose of 30 mg/Kg. It counts as functional, organism-based. In short, it runs like this: (§1)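 Rats given an iv bolus in 50% PEG/25% EtOH/25% saline. Scored for time to LRR onset, initial recovery (rights itself three consecutive times) and total recovery (walks without ataxia and pulls up three times when hung from a horizontal wire), in min.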

In assay [2] the target is GABA-A receptor; anion channel. Kind of assay: Binding affinity to rat benzodiazepine receptor. In kind it is protein-complex assay. An outline of the steps:
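Rat BZD receptor membranes incubated with 2 nM [3H]-flunitrazepam and test ligand for 90 min at 4 °C in 50 mM Tris–HCl pH 7.4 with 150 mM NaCl. Twelve-point curves made by 3-fold serial dilution from DMSO stocks, final DMSO ≤0.4%. Nonspecific binding taken with 2'-chlorodiazepam. Filtration through GF/B, ice-cold Tris washes, scintillation counting. Triplicates, at least three runs; Ki reported in nM.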

Assay [3] has as its system Rattus norvegicus. Kind of assay: Loss of righting reflex recovery time (initial) in rat was determined when treated with a dose of 30 mg/Kg. In kind it is functional, organism-based. In short, it runs like this:
as §1

The target of assay [4] is GABA-A receptor; anion channel (Rattus norvegicus) (UniProt O09028+P15431+P18506+P18508+P19969+P20236+P23574+P23576+P28471+P28473+P30191+P62813+P63079+P63138+Q91ZM7+Q9ES14). Briefly: Ratio between Ki value (acid) / Ki value (ester) was determined. It counts as protein-complex assay. In short, it runs like this:
(§2)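 Ki of the acid divided by Ki of the matching ester. Both Ki values come from [3H]-flunitrazepam displacement at rat BZD receptor membranes (2 nM radioligand, 90 min, 4 °C, Tris–HCl pH 7.4 with NaCl), with triplicate 12-point curves.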

Assay [5] is described as follows: Ratio between Ki (acid) / Ki (ester) was determined. In short, it runs like this:
as §2

pKi: −log10 of the molar value.

For the molecule `COC(=O)CC[C@@H]1N=C(c2ccccc2F)c2cc(Br)ccc2NC1=O`, the Recovery time was 30 min in assay [1] and 22 min in assay [3]. Further, the pKi (in general, the negative decadic logarithm of the Ki, by convention in mol/L) in assay [2] is 8.52. In addition, the Ratio in assay [4] is 431.

In the case of `O=C(CC[C@@H]1N=C(c2ccccc2F)c2cc(Cl)ccc2NC1=O)OCc1ccncc1`, in assay [2], the pKi is 7.47. In addition, the Ratio in assay [4] came out at 124.

In the case of `COC(=O)CCC[C@@H]1N=C(c2ccccc2F)c2cc(Cl)ccc2NC1=O`, in assay [2], the pKi was 8.52. In assay [4], the Ratio is 186.

As to `O=C(C[C@H]1N=C(c2ccccc2)c2cc(Cl)ccc2NC1=O)OCc1ccccc1`, the negative logarithm of the Ki (pKi) in assay [2] is 4.00.

For the molecule `O=C(C[C@@H]1N=C(c2ccccc2F)c2cc(Cl)ccc2NC1=O)OCc1ccccc1`, the Recovery time is 17 min in assay [1] and 13 min in assay [3]. For the same molecule, in assay [2], the pKi is 6.75. The Ratio in assay [4] turned out to be 76.

In assay [2], `COC(=O)C[C@@H]1N=C(c2ccccc2F)c2cc(Cl)ccc2NC1=O` gave a pKi of 7.09. The Ratio in assay [5] stood at 165.

`COC(=O)CC[C@@H]1N=C(c2ccccc2F)c2cc([N+](=O)[O-])ccc2NC1=O`: in assay [2], the pKi was 8.15.

Take `O=C(CC[C@@H]1N=C(c2ccccc2)c2cc(Cl)ccc2NC1=O)OCc1ccccc1`: the Recovery time is 22 min in assay [1] and 15 min in assay [3]. In assay [2], the pKi is 6.70.

`COC(=O)CC[C@@H]1N=C(c2ccccc2F)c2cc(Cl)ccc2NC1=O`: the figures for the Recovery time in assay [1] and in assay [3] were 24 min and 9 min, respectively. Also, the pKi in assay [2] is 8.15. Also, in assay [4], the Ratio came out at 984.

`COC(=O)CN[C@@H]1N=C(c2ccccc2Cl)c2cc(Cl)ccc2NC1=O`: the pKi in assay [2] is 6.32. In addition, in assay [4], the Ratio amounted to 9.

Take `CCOC(=O)C[C@@H]1N=C(c2ccccc2F)c2cc(Cl)ccc2NC1=O`: the pKi in assay [2] was 7.35. Also, in assay [4], the Ratio was found to be 297.

In the case of `COC(=O)CCN[C@@H]1N=C(c2ccccc2Cl)c2cc(Cl)ccc2NC1=O`, the pKi in assay [2] is 6.72. The Ratio in assay [4] came out at 1.

In turn, `COC(=O)CCNC1N=C(c2ccccc2Cl)c2cc(Cl)ccc2NC1=O` (centres undefined) showed a pKi in assay [2] of 7.77. The Ratio in assay [4] was 17.

`O=C(CC[C@@H]1N=C(c2ccccc2)c2cc([N+](=O)[O-])ccc2NC1=O)OCc1ccccc1`: the Recovery time in assay [1] is 3 min; in assay [3], 2 min. The molecule also had a pKi in assay [2] of 6.91. In assay [4], the Ratio worked out at 91.

Take `O=C(CC[C@@H]1N=C(c2ccccc2F)c2cc(Cl)ccc2NC1=O)OCc1ccccc1`: the Recovery time in assay [1] turned out to be 19 min; in assay [3], 8 min. This molecule also gave a pKi in assay [2] of 7.54. Besides, the Ratio in assay [4] is 143.

The molecule `COC(=O)CC[C@@H]1N=C(c2ccccc2F)c2ccccc2NC1=O` gave a negative logarithm of the Ki (pKi) in assay [2] of 7.04.

As to `CN1C(=O)CN=C(c2ccccc2)c2cc(Cl)ccc21`, the Recovery time in assay [1] is 82 min; in assay [3], 5 min.

As for `CCCCOC(=O)CC[C@@H]1N=C(c2ccccc2F)c2cc(Cl)ccc2NC1=O`, the figures for the Recovery time in assay [1] and in assay [3] were 25 min and 15 min, respectively. Also, the pKi in assay [2] is 6.62. In addition, the Ratio in assay [4] came to 17.

`COC(=O)CNC1N=C(c2ccccc2Cl)c2cc(Cl)ccc2NC1=O` (centres undefined): in assay [2], the pKi was 7.28. In addition, in assay [4], the Ratio worked out at 35.

In the case of `CC(C)OC(=O)CC[C@@H]1N=C(c2ccccc2F)c2cc(Cl)ccc2NC1=O`, the pKi in assay [2] was 7.41. The Ratio in assay [4] was found to be 108.

Take `COC(=O)CN[C@H]1N=C(c2ccccc2Cl)c2cc(Cl)ccc2NC1=O`: in assay [2], the pKi is 7.64. For the same molecule, the Ratio in assay [4] is 172.

As for `O=C(C[C@@H]1N=C(c2ccccc2F)c2cc(Cl)ccc2NC1=O)OCc1ccncc1`, in assay [2], the pKi is 6.54.

For `COC(=O)CCN[C@H]1N=C(c2ccccc2Cl)c2cc(Cl)ccc2NC1=O`, the pKi in assay [2] was 8.52. In addition, in assay [4], the Ratio came out at 130.

As for `O=C(C[C@@H]1N=C(c2ccccc2)c2cc(Cl)ccc2NC1=O)OCc1ccccc1`, the Recovery time stood at 14 min in assay [1] and 4 min in assay [3]. In assay [2], the pKi is 5.84.

As to `Cc1ncc2n1-c1ccc(Cl)cc1C(c1ccccc1F)=NC2` [MIDAZOLAM], the results for the Recovery time in assay [1] and in assay [3] were 121 min and 23 min, respectively. In assay [2], this molecule had a pKi of 8.70.

Turning to `O=C(CC[C@@H]1N=C(c2ccccc2F)c2ccccc2NC1=O)OCc1ccccc1`, in assay [2], the pKi is 6.79.

For the molecule `COC(=O)CC[C@H]1N=C(c2ccccc2F)c2cc(Cl)ccc2NC1=O`, the Recovery time in assay [1] was 4 min; in assay [3] it was 2 min. In addition, the pKi in assay [2] is 6.13.

Turning to `COC(=O)CC[C@@H]1N=C(c2ccccc2)c2cc([N+](=O)[O-])ccc2NC1=O`, the Recovery time in assay [1] stood at 14 min; in assay [3], 2 min. In assay [2], the pKi is 6.93. In assay [4], the Ratio stood at 95.
